The results in this text go back to ChEMBL document CHEMBL4043093, “2-Oxo-3, 4-dihydropyrimido[4, 5-d]pyrimidinyl derivatives as new irreversible pan fibroblast growth factor receptor (FGFR) inhibitors” (Eur J Med Chem, 2017).

Assay [1] addresses Activin receptor type-1-like (Homo sapiens) (UniProt P37023). As to the kind of experiment: Inhibition of wild-type human ACVRL1 (L164 to Q503 residues) expressed in Escherichia coli BL21 assessed as residual activity at 1000 nM after 30 mins by Kinomescan method relative to control. The method in brief: (§1)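 Single-point screen at a fixed 1 µM, run within a 456-kinase DiscoveRx KINOMEscan panel. Each kinase's read-out is Percent Control, i.e. signal relative to a control without compound. Hits were scored by a Percent Control < 35 cut-off, and an S(35) selectivity score was calculated across the non-mutant kinases.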

Assay [2] concerns the target Atypical kinase COQ8A, mitochondrial (Homo sapiens) (UniProt Q8NI60). The assay is described as follows: Inhibition of wild-type human […] ADCK3 (M280 to Q647 residues) expressed in Escherichia coli BL21 assessed as residual activity at 1000 nM after 30 mins by Kinomescan method relative to control. The method, boiled down: as §1
For assay [3], the target named is Bone morphogenetic protein receptor type-1A (Homo sapiens) (UniProt P36894). The assay is described as follows: Inhibition of wild-type human partial length BMPR1A (Q214 to I532 residues) expressed in Escherichia coli BL21 assessed as residual activity at 1000 nM after 30 mins by Kinomescan method relative to control.
Assay [4] concerns the target Macrophage colony-stimulating factor 1 receptor (Homo sapiens) (UniProt P07333). As to the kind of experiment: Inhibition of wild-type human partial length autoinhibited CSF1R (Y538 to S939 residues) expressed in HEK293 cells assessed as residual activity at 1000 nM after 30 mins by Kinomescan method relative to control. Format: cell-based.
In assay [5] the target is Serine/threonine-protein kinase DCLK1 (Homo sapiens) (UniProt O15075). The assay is described as follows: Inhibition of wild-type human partial length DCAMKL1 (L270 to A662 residues) expressed in HEK293 cells assessed as residual activity at 1000 nM after 30 mins by Kinomescan method relative to control. Format: cell-based.
The target in assay [6] is Ephrin type-A receptor 6 (Homo sapiens) (UniProt Q9UF33). The assay is described as follows: Inhibition of wild-type human partial length EPHA6 (Y700 to E1046 residues) expressed in Escherichia coli BL21 assessed as residual activity at 1000 nM after 30 mins by Kinomescan method relative to control.
For assay [7], the system named is Receptor-type tyrosine-protein kinase FLT3 (Homo sapiens), P36888 [D835Y]. The assay is described as follows: Inhibition of human partial length FLT3 D835Y mutant (Q580 to Y969 residues) expressed in Escherichia coli BL21 assessed as residual activity at 1000 nM after 30 mins by Kinomescan method relative to control. The method, boiled down:
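KINOMEscan binding panel of 456 kinases, with the test compound at a single concentration of 1 µM. Read-out is Percent Control.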

For assay [8], the target named is Cyclin-G-associated kinase (Homo sapiens) (UniProt O14976). As to the kind of experiment: Inhibition of wild-type human partial length GAK (G13 to Y338 residues) expressed in Escherichia coli BL21 assessed as residual activity at 1000 nM after 30 mins by Kinomescan method relative to control.
The target in assay [9] is Glycogen synthase kinase-3 beta (Homo sapiens) (UniProt P49841). The assay is described as follows: Inhibition of wild-type human full length GSK3B (M1 to T433 residues) expressed in HEK293 cells assessed as residual activity at 1000 nM after 30 mins by Kinomescan method relative to control. Format: cell-based. The method, boiled down: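 Single-concentration screen at 1 µM across a 456-kinase KINOMEscan panel. The read-out is Percent Control for each kinase.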

Assay [10] has as its target Interleukin-1 receptor-associated kinase 4 (Homo sapiens) (UniProt Q9NWZ3). As to the kind of experiment: Inhibition of wild-type human partial length IRAK4 (M1 to S460 residues) expressed in HEK293 cells assessed as residual activity at 1000 nM after 30 mins by Kinomescan method relative to control. It is filed as cell-based.
In assay [11] the target is Tyrosine-protein kinase JAK3 (Homo sapiens) (UniProt P52333). As to the kind of experiment: Inhibition of wild-type human partial length JAK3 JH1 catalytic domain (I781 to S1124 residues) expressed in HEK293 cells assessed as residual activity at 1000 nM after 30 mins by Kinomescan method relative to control. Format: cell-based.
The target of assay [12] is Serine/threonine-protein kinase 38-like (Homo sapiens) (UniProt Q9Y2H1). The assay is described as follows: Inhibition of wild-type human partial length NDR2 (N34 to E447 residues) expressed in Escherichia coli BL21 assessed as residual activity at 1000 nM after 30 mins by Kinomescan method relative to control.
Assay [13] has as its target Serine/threonine-protein kinase Nek10 (Homo sapiens) (UniProt Q6ZWH5). The assay is described as follows: Inhibition of wild-type human partial length NEK10 (L488 to R809 residues) expressed in HEK293 cells assessed as residual activity at 1000 nM after 30 mins by Kinomescan method relative to control. Format: cell-based.
Assay [14] concerns the target Phosphatidylinositol 5-phosphate 4-kinase type-2 gamma (Homo sapiens) (UniProt Q8TBX8). As to the kind of experiment: Inhibition of wild-type human partial length PIP5K2C (M1 to A421 residues) expressed in HEK293 cells assessed as residual activity at 1000 nM after 30 mins by Kinomescan method relative to control. It is filed as cell-based.
Assay [15] deals with cAMP-dependent protein kinase catalytic subunit beta (Homo sapiens) (UniProt P22694). The assay is described as follows: Inhibition of wild-type human full length PKAC-beta (M1 to F351 residues) expressed in Escherichia coli BL21 assessed as residual activity at 1000 nM after 30 mins by Kinomescan method relative to control. The method in brief: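 Single-concentration screen at 1 µM against a 456-kinase panel (KINOMEscan). Read-out is Percent Control for each kinase. Across the 403 non-mutant kinases, an S(35) selectivity score was derived as the fraction of kinases with Percent Control < 35.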

Assay [16] has as its target cGMP-dependent protein kinase 2 (Homo sapiens) (UniProt Q13237). As to the kind of experiment: Inhibition of wild-type human partial length PRKG2 (S422 to F762 residues) expressed in HEK293 cells assessed as residual activity at 1000 nM after 30 mins by Kinomescan method relative to control. It is filed as cell-based.
Assay [17] relates to Proto-oncogene tyrosine-protein kinase receptor Ret (Homo sapiens), P07949 [V804L]. The assay is described as follows: Inhibition of human partial length RET V804L mutant (E713 to D1014 residues) expressed in Escherichia coli BL21 assessed as residual activity at 1000 nM after 30 mins by Kinomescan method relative to control. The method, boiled down:
as §1

In assay [18] the target is Uncharacterized serine/threonine-protein kinase SBK3 (Homo sapiens) (UniProt P0C264). The assay is described as follows: Inhibition of wild-type human partial length SgK110 (L22 to R329 residues) expressed in Escherichia coli BL21 assessed as residual activity at 1000 nM after 30 mins by Kinomescan method relative to control.
Assay [19] concerns the target SRSF protein kinase 3 (Homo sapiens) (UniProt Q9UPE1). The assay is described as follows: Inhibition of wild-type human partial length SRPK3 (P41 to P567 residues) expressed in Escherichia coli BL21 assessed as residual activity at 1000 nM after 30 mins by Kinomescan method relative to control.
Assay [20] has as its target TGF-beta receptor type-1 (Homo sapiens) (UniProt P36897). As to the kind of experiment: Inhibition of wild-type human partial length TGFBR1 (D179 to M503 residues) expressed in Escherichia coli BL21 assessed as residual activity at 1000 nM after 30 mins by Kinomescan method relative to control.

Chain of Interleukin-1 receptor-associated kinase 4 (Homo sapiens) (Q9NWZ3 whole entry, the tested form may be a part): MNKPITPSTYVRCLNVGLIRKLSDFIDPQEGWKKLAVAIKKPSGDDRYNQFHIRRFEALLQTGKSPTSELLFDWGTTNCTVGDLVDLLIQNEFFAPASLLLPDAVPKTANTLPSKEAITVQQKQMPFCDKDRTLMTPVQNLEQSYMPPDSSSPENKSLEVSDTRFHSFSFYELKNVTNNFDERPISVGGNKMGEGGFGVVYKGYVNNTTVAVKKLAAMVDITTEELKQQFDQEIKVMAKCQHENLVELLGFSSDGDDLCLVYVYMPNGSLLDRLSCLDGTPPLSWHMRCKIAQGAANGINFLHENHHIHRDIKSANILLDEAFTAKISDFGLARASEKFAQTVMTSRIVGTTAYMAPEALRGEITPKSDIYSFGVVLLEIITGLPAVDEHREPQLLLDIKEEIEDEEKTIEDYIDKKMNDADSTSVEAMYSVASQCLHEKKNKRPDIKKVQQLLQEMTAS
Chain of Tyrosine-protein kinase JAK3 (Homo sapiens) (P52333 whole entry, the tested form may be a part): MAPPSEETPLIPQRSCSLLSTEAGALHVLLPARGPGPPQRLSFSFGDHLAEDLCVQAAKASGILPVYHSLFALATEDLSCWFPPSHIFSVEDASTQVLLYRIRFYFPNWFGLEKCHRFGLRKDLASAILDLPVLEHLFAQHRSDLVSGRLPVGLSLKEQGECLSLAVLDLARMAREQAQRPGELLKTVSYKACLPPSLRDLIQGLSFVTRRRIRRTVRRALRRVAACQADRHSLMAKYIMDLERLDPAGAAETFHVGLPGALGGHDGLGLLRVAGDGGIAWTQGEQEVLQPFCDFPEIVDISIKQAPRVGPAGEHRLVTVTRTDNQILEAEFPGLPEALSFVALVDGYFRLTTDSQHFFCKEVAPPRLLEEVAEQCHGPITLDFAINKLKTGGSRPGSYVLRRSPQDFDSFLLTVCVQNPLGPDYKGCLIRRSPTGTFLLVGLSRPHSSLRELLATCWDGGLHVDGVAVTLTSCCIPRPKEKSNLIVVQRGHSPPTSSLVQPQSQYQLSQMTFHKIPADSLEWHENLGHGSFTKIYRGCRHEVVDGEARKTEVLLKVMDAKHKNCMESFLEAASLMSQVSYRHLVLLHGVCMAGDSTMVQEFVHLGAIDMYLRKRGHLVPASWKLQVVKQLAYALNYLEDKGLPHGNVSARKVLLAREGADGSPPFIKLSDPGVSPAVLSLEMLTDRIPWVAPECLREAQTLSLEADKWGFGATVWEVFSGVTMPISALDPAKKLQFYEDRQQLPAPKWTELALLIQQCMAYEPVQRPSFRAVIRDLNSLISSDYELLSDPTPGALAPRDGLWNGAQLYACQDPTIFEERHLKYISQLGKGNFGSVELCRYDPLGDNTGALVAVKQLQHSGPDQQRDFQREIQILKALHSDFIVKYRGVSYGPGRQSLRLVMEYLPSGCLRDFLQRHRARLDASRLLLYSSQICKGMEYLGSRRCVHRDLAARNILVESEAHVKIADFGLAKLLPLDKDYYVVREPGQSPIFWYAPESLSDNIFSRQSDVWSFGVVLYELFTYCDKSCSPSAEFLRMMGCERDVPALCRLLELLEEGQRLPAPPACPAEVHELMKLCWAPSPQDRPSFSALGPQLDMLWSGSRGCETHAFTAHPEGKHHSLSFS
Chain of Uncharacterized serine/threonine-protein kinase SBK3 (Homo sapiens) (P0C264 whole entry, the tested form may be a part): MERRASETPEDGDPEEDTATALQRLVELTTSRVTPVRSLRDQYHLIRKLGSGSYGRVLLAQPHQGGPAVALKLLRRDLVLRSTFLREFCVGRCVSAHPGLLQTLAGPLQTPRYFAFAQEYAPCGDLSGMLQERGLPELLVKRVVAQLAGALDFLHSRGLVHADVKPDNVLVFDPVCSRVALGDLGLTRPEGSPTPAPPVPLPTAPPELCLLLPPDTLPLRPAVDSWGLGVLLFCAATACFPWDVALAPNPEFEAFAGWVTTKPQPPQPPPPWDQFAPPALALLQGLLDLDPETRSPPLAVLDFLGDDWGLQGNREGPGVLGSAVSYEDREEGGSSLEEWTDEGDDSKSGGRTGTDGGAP
Chain of Macrophage colony-stimulating factor 1 receptor (Homo sapiens) (P07333 whole entry, the tested form may be a part): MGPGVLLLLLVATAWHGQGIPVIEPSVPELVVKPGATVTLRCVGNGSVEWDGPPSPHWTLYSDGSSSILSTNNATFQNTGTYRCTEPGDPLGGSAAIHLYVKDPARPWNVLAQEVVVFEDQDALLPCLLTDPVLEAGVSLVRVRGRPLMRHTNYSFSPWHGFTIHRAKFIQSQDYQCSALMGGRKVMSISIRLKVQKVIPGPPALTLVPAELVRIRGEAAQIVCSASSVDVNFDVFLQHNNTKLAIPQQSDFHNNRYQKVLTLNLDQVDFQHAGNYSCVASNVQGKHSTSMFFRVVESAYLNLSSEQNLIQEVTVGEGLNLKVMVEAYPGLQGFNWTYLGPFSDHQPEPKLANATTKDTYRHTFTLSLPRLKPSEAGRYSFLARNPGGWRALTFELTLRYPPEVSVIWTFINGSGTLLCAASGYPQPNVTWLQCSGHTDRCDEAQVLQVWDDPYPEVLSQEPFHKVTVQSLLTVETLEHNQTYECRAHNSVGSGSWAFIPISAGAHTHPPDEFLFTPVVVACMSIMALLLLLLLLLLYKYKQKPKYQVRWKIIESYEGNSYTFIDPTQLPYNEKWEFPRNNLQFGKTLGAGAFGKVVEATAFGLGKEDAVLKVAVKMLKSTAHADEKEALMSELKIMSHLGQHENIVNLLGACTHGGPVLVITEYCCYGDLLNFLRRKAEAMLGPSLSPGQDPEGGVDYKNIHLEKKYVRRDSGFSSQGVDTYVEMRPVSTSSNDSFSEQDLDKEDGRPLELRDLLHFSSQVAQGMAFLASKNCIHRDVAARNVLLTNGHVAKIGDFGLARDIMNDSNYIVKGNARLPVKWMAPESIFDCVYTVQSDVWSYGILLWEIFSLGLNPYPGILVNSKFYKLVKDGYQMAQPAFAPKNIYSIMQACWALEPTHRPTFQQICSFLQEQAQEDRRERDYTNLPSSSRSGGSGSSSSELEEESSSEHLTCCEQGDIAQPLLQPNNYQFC
Chain of Activin receptor type-1-like (Homo sapiens) (P37023 whole entry, the tested form may be a part): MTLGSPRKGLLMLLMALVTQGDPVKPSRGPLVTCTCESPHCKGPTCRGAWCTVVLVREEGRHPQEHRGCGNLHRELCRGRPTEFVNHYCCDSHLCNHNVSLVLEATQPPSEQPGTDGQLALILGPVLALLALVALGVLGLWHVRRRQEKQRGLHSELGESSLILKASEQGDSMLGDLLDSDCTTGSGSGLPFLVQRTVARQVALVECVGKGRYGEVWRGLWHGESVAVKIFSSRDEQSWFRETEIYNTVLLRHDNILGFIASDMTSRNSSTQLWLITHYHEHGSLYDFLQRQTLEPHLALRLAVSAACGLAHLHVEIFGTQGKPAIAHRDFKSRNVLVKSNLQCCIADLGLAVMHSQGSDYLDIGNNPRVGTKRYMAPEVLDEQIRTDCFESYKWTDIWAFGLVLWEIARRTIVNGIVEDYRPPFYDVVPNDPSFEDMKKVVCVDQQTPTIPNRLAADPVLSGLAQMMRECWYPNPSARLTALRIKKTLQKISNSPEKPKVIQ
Chain of Serine/threonine-protein kinase 38-like (Homo sapiens) (Q9Y2H1 2-464 limits assumed): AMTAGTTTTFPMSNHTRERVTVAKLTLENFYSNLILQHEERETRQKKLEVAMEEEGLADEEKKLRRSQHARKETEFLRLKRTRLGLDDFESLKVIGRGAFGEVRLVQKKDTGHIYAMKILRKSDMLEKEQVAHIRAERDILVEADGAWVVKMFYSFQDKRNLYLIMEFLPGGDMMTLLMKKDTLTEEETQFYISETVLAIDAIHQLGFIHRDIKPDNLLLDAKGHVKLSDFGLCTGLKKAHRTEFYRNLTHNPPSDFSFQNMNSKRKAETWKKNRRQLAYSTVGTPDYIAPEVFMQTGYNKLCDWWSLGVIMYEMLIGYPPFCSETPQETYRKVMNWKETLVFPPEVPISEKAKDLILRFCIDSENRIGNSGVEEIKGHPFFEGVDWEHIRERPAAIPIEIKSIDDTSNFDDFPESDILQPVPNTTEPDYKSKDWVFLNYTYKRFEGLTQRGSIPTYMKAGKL
Chain of Proto-oncogene tyrosine-protein kinase receptor Ret (Homo sapiens), P07949 [V804L] (P07949 whole entry V804L, the tested form may be a part): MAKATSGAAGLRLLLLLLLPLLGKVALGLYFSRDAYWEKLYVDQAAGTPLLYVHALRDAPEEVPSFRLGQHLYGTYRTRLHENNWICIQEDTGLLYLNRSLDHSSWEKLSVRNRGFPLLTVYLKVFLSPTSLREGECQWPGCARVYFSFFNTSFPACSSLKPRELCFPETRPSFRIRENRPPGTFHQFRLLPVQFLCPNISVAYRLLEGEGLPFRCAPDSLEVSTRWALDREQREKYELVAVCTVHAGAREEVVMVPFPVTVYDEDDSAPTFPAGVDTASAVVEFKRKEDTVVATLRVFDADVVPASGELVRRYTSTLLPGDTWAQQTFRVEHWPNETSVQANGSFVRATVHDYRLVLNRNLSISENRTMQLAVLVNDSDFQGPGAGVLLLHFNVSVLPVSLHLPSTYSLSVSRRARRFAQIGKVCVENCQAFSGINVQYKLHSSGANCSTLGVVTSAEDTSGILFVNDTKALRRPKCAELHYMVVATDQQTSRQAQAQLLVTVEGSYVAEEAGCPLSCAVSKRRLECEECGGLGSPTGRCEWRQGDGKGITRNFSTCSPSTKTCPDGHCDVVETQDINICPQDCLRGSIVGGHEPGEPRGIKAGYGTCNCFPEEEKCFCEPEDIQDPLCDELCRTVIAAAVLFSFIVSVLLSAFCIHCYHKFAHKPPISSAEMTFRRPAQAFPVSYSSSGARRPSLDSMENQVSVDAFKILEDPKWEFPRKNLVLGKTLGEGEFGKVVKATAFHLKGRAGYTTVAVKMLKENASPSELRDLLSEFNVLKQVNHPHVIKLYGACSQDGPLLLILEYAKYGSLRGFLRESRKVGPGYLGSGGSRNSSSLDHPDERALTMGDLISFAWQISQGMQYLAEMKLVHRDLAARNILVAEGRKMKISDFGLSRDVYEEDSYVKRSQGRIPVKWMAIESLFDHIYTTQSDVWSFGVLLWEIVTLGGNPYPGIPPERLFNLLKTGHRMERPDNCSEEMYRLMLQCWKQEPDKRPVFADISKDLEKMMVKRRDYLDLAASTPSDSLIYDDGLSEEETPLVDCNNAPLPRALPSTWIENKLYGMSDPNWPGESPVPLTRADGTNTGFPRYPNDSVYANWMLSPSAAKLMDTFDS

As to `COc1cc(OC)c(Cl)c(N2Cc3cnc(Nc4ccc(F)cc4)nc3N(C3CCN(C(=O)/C=C/CN(C)C)CC3)C2=O)c1Cl`, the Activity in assay [1] amounted to 100%; in [2], 100%; in assay [3] it was 100%; in assay [4], 74%; in assay [5], 95%; in [6], 100%. The Activity in assay [7] was determined as 83%; in assay [8], 96%; in [9], 100%; in [10], 100%; in [11], 98%; in [12], 100%. In addition, the Activity in [13] turned out to be 86%; in [14] it was 6.3%; in assay [15], 95%; in [16], 100%; in [17] it was 94%; in assay [18], 100%. For the same molecule, the Activity was 86% in assay [19] and 95% in [20].
